Experimental data published in ChEMBL document CHEMBL5150070, “Tricyclic SpiroLactams Kill Mycobacteria In Vitro and In Vivo by Inhibiting Type II NADH Dehydrogenases” (J Med Chem, 2022).
≈ marks a conversion by molar mass, not a printed value.

Assays:
[1] = system: Mycobacterium tuberculosis; assay: Antimycobacterial activity against Mycobacterium tuberculosis H37Rv assessed as reduction in bacterial cell growth by measuring resazurin reduction incubated for 6 days by fluorescence microplate based assay; format: functional; conditions: time 6 day
[2] = biological target: T1, Type II NADH:quinone oxidoreductase NdhA (Mycobacterium tuberculosis, UniProt P95200); assay: Inhibition of Mycobacterium smegmatis MC2 155 recombinant ndhA assessed as rate of NADH oxidation in the presence of an electron acceptor menadione; design: species or system Mycolicibacterium smegmatis
T1 sequence (P95200 whole entry): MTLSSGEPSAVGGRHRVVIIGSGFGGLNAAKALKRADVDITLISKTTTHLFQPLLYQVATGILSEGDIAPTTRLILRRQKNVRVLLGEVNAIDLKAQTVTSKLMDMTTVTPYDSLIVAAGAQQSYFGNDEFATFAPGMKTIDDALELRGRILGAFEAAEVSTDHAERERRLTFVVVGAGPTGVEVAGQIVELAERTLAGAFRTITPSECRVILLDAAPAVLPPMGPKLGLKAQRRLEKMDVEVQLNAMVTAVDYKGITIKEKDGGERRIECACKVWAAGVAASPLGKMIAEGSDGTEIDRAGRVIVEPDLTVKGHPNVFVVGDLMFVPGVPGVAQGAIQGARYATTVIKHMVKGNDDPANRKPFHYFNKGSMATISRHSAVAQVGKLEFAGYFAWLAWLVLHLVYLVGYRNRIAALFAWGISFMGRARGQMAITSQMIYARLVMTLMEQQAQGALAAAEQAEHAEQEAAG

[3] = biological target: Type II NADH:quinone oxidoreductase Ndh (Mycobacterium tuberculosis, UniProt P95160); assay: Inhibition of Mycobacterium tuberculosis recombinant type II NADH dehydrogenase ndh expressed in Escherichia coli assessed as rate of NADH oxidation in the presence of an electron acceptor menadione
Summary of the method: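 Purified N-terminal MBP-tagged Mtb Ndh (Rv1854c) expressed in E. coli, 70 nM, with 500 µM NADH in 50 mM HEPES pH 7.1 (K₂HPO₄). Compound pre-incubated 15 min at 25°C, reaction started with 100 µM menadione. NADH oxidation followed at 340 nm every 60 s. Rate taken from linear slope; IC50 is the mean ± SD of at least 3 independent experiments.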

[4] = system: Mycobacterium tuberculosis; assay: Antimycobacterial activity against Mycobacterium tuberculosis H37Rv infected in human A-THP1 macrophages assessed as viability of infected macrophages incubated for 96 hrs by fluorescence microplate assay; format: functional, organism-based
Summary of the method: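 THP-1 cells differentiated with 50 ng/mL PMA for 72 h, infected with log-phase H37Rv (MOI 10, 2 h), and extracellular bacteria killed with 50 µg/mL amikacin for 1 h. Cells detached and seeded at 5×10⁵/mL in RPMI-10% FBS with PMA onto pre-dispensed compound, 96 h at 37°C, 5% CO₂. Macrophage viability by 0.05% resazurin fluorescence.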

Chain of Type II NADH:quinone oxidoreductase Ndh (P95160 whole entry): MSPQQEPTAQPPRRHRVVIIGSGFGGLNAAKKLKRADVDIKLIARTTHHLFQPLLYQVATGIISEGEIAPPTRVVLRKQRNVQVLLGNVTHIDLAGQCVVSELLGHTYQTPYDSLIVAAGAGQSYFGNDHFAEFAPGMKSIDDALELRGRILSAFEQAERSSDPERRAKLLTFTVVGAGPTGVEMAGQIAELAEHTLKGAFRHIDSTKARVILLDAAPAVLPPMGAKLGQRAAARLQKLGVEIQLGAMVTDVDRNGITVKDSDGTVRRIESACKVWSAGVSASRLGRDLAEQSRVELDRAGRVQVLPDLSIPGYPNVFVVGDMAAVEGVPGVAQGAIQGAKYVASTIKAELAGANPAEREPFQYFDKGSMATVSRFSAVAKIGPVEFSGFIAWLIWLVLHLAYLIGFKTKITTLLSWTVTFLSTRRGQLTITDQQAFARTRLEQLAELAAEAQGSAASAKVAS

Compound | MIC98 [1] | other results
Cc1ccc(CN2CC[C@]34OC[C@H](C(C)C)N3C(=O)CC[C@@H]4C2)cc1 | 1.7 µM (≈ 0.582 µg/mL) | 
COc1ccc(CN2CC[C@]34OC[C@H](C(C)C)N3C(=O)CC[C@@H]4C2)cc1 | 4.7 µM (≈ 1.68 µg/mL) | IC50 [2]: 2.34 µM; IC50 [3]: 0.2 µM
O=C1CC[C@@H]2CN(Cc3ccccc3)CC[C@@]23OC[C@H](C2CC2)N13 | 37.5 µM (≈ 12.2 µg/mL) | 
C[C@H]1CO[C@]23CCN(Cc4ccccc4)C[C@H]2CCC(=O)N13 | >100 µM | 
CC(C)(C)[C@H]1CO[C@]23CCN(Cc4ccccc4)C[C@H]2CCC(=O)N13 | 25 µM (≈ 8.56 µg/mL) | 
NNC(=O)c1ccncc1 [ISONIAZID] |  | IC50 [4]: 0.204 µM
